Measurements published in ChEMBL document CHEMBL1138520, “Molecular and conformational determinants of pituitary adenylate cyclase-activating polypeptide (PACAP) for activation of the PAC1 receptor” (J Med Chem, 2009).
Activity calls are given as the source filed them. No cut-off for these calls is given here.

Key:
[1] = target: T1, Pituitary adenylate cyclase-activating polypeptide type I receptor (Homo sapiens, UniProt P41586); assay: Displacement of [125I]Ac-PACAP27 from human recombinant PAC1 receptor expressed in CHO cells by gamma- counter; assay type: cell-based
Target sequence in this assay (P41586 whole entry): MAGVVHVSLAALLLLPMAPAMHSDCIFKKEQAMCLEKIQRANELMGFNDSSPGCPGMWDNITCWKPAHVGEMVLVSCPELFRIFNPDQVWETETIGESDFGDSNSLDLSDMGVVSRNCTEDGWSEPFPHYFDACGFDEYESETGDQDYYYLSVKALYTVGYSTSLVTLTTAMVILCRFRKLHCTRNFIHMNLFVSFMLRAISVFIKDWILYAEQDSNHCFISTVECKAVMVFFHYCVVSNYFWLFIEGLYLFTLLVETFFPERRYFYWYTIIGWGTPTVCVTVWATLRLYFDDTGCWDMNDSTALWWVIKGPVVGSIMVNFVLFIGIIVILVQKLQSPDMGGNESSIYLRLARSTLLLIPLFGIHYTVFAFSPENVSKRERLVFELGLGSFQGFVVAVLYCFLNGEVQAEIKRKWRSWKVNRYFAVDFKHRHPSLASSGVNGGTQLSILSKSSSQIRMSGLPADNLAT

[2] = target: T1, Pituitary adenylate cyclase-activating polypeptide type I receptor; assay: Antagonist activity at human recombinant PAC1 receptor expressed in CHO cells assessed as reduction in PACAP38-induced calcium mobilization by FLIPR assay; assay type: functional, cell-based; details: read-out: pA2 (converted)
Method in brief: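 PAC1-CHO cells were loaded with fluo-4 and preincubated 15 min with antagonist at 0.1, 1 or 10 µM. PACAP38 concentration-response curves for calcium mobilization were then recorded. pA2 was estimated by Schild plot from concentration ratios; 4-10 independent assays in duplicate.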
Target sequence in this assay (P41586 whole entry): as above

[3] = target: T1, Pituitary adenylate cyclase-activating polypeptide type I receptor; assay: Agonist activity at human recombinant PAC1 receptor expressed in CHO cells assessed as PACAP38-induced calcium mobilization at 1 uM by FLIPR assay relative to PACAP38; assay type: functional, cell-based
Target sequence in this assay (P41586 21-468 limits assumed): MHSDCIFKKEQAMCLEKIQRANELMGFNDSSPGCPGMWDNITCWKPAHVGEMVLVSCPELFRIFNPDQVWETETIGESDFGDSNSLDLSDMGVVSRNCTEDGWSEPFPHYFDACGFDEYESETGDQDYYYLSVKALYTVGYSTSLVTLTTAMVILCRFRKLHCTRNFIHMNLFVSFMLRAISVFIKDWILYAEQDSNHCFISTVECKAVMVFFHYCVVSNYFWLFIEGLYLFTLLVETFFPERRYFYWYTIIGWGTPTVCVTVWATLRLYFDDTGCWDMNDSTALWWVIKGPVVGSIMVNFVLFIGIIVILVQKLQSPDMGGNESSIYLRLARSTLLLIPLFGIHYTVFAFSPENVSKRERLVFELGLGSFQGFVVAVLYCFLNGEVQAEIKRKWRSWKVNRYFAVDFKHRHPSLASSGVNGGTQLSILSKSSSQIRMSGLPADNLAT

[4] = target: T1, Pituitary adenylate cyclase-activating polypeptide type I receptor; assay: Agonist activity at human recombinant PAC1 receptor expressed in CHO cells assessed as PACAP38-induced calcium mobilization at 1 uM by FLIPR assay; assay type: functional, cell-based
Target sequence in this assay (P41586 whole entry): as the sequence (P41586 whole entry) above

[5] = target: T1, Pituitary adenylate cyclase-activating polypeptide type I receptor; assay: Antagonist activity at human recombinant PAC1 receptor expressed in CHO cells assessed as reduction in PACAP38-induced calcium mobilization at 10 uM by FLIPR assay; assay type: functional, cell-based
Method in brief: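 Fluo-4-loaded CHO cells stably expressing human PAC1 were exposed for 15 min to 10^-5 M peptide before reading. They were then challenged with 10^-6 M PACAP38, and the reduction in fluorescence calcium response was recorded (ex 480/em 525 nm, 150 s).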
Target sequence in this assay (P41586 21-468 limits assumed): as the sequence (P41586 21-468 limits assumed) above

CC[C@H](C)[C@@H](C(=O)N[C@@H](Cc1ccccc1)C(=O)N[C@H](C(=O)N[C@@H](CC(=O)O)C(=O)N[C@@H](CO)C(=O)N[C@@H](Cc1ccc(O)cc1)C(=O)N[C@@H](CO)C(=O)N[C@@H](CCCNC(=N)N)C(=O)N[C@@H](Cc1ccc(O)cc1)C(=O)N[C@@H](CCCNC(=N)N)C(=O)N[C@@H](CCCCN)C(=O)N[C@@H](CCC(N)=O)C(=O)N[C@@H](CCSC)C(=O)N[C@@H](C)C(=O)N[C@H](C(=O)N[C@@H](CCCCN)C(=O)N[C@@H](CCCCN)C(=O)N[C@@H](Cc1ccc(O)cc1)C(=O)N[C@@H](CC(C)C)C(=O)N[C@@H](C)C(=O)N[C@@H](C)C(=O)N[C@H](C(=O)N[C@@H](CC(C)C)C(=O)NCC(=O)N[C@@H](CCCCN)C(=O)N[C@@H](CCCNC(=N)N)C(=O)N[C@@H](Cc1ccc(O)cc1)C(=O)N[C@@H](CCCCN)C(=O)N[C@@H](CCC(N)=O)C(=O)N[C@@H](CCCNC(=N)N)C(=O)N[C@H](C(=O)N[C@@H](CCCCN)C(=O)N[C@@H](CC(N)=O)C(=O)N[C@@H](CCCCN)C(N)=O)C(C)C)C(C)C)C(C)C)[C@@H](C)O)N(C)C(=O)CNC(=O)[C@H](CC(=O)O)NC(=O)[C@H](CO)NC(=O)[C@@H](N)Cc1cnc[nH]1
IC50 [1]: 158 nM | Kb [2]: 52.5 nM | Emax [3]: inactive | EC50 [4]: Not Active

CC[C@H](C)[C@H](NC(=O)CN(C)C(=O)[C@H](CC(=O)O)NC(=O)[C@H](CO)NC(=O)[C@@H](N)Cc1cnc[nH]1)C(=O)N[C@@H](Cc1ccccc1)C(=O)N[C@H](C(=O)N[C@@H](CC(=O)O)C(=O)N[C@@H](CO)C(=O)N[C@@H](Cc1ccc(O)cc1)C(=O)N[C@@H](CO)C(=O)N[C@@H](CCCNC(=N)N)C(=O)N[C@@H](Cc1ccc(O)cc1)C(=O)N[C@@H](CCCNC(=N)N)C(=O)N[C@@H](CCCCN)C(=O)N[C@@H](CCC(N)=O)C(=O)N[C@@H](CCSC)C(=O)N[C@@H](C)C(=O)N[C@H](C(=O)N[C@@H](CCCCN)C(=O)N[C@@H](CCCCN)C(=O)N[C@@H](Cc1ccc(O)cc1)C(=O)N[C@@H](CC(C)C)C(=O)N[C@@H](C)C(=O)N[C@@H](C)C(=O)N[C@H](C(=O)N[C@@H](CC(C)C)C(=O)NCC(=O)N[C@@H](CCCCN)C(=O)N[C@@H](CCCNC(=N)N)C(=O)N[C@@H](Cc1ccc(O)cc1)C(=O)N[C@@H](CCCCN)C(=O)N[C@@H](CCC(N)=O)C(=O)N[C@@H](CCCNC(=N)N)C(=O)N[C@H](C(=O)N[C@@H](CCCCN)C(=O)N[C@@H](CC(N)=O)C(=O)N[C@@H](CCCCN)C(N)=O)C(C)C)C(C)C)C(C)C)[C@@H](C)O
IC50 [1]: 97 nM | Kb [2]: 4.07 nM | Emax [3]: inactive | EC50 [4]: Not Active

CSCC[C@H](NC(=O)[C@H](CCC(N)=O)NC(=O)[C@H](CCCCN)NC(=O)[C@H](CCCNC(=N)N)NC(=O)[C@H](Cc1ccc(O)cc1)NC(=O)[C@H](CCCNC(=N)N)NC(=O)[C@H](CO)NC(=O)[C@H](Cc1ccc(O)cc1)NC(=O)[C@H](CO)NC(=O)[C@H](CC(=O)O)NC(=O)[C@@H](NC(=O)[C@@H](N)Cc1ccccc1)[C@@H](C)O)C(=O)N[C@@H](C)C(=O)N[C@H](C(=O)N[C@@H](CCCCN)C(=O)N[C@@H](CCCCN)C(=O)N[C@@H](Cc1ccc(O)cc1)C(=O)N[C@@H](CC(C)C)C(=O)N[C@@H](C)C(=O)N[C@@H](C)C(=O)N[C@H](C(=O)N[C@@H](CC(C)C)C(=O)NCC(=O)N[C@@H](CCCCN)C(=O)N[C@@H](CCCNC(=N)N)C(=O)N[C@@H](Cc1ccc(O)cc1)C(=O)N[C@@H](CCCCN)C(=O)N[C@@H](CCC(N)=O)C(=O)N[C@@H](CCCNC(=N)N)C(=O)N[C@H](C(=O)N[C@@H](CCCCN)C(=O)N[C@@H](CC(N)=O)C(=O)N[C@@H](CCCCN)C(N)=O)C(C)C)C(C)C)C(C)C
IC50 [1]: 56.7 nM | Kb [2]: 11 nM | Emax [3]: inactive | EC50 [4]: Not Active

CC[C@H](C)[C@H](NC(=O)CNC(=O)[C@H](CC(=O)O)NC(=O)[C@H]1CCCN1C(=O)[C@@H](N)Cc1cnc[nH]1)C(=O)N[C@@H](Cc1ccccc1)C(=O)N[C@H](C(=O)N[C@@H](CC(=O)O)C(=O)N[C@@H](CO)C(=O)N[C@@H](Cc1ccc(O)cc1)C(=O)N[C@@H](CO)C(=O)N[C@@H](CCCNC(=N)N)C(=O)N[C@@H](Cc1ccc(O)cc1)C(=O)N[C@@H](CCCNC(=N)N)C(=O)N[C@@H](CCCCN)C(=O)N[C@@H](CCC(N)=O)C(=O)N[C@@H](CCSC)C(=O)N[C@@H](C)C(=O)N[C@H](C(=O)N[C@@H](CCCCN)C(=O)N[C@@H](CCCCN)C(=O)N[C@@H](Cc1ccc(O)cc1)C(=O)N[C@@H](CC(C)C)C(=O)N[C@@H](C)C(=O)N[C@@H](C)C(=O)N[C@H](C(=O)N[C@@H](CC(C)C)C(=O)NCC(=O)N[C@@H](CCCCN)C(=O)N[C@@H](CCCNC(=N)N)C(=O)N[C@@H](Cc1ccc(O)cc1)C(=O)N[C@@H](CCCCN)C(=O)N[C@@H](CCC(N)=O)C(=O)N[C@@H](CCCNC(=N)N)C(=O)N[C@H](C(=O)N[C@@H](CCCCN)C(=O)N[C@@H](CC(N)=O)C(=O)N[C@@H](CCCCN)C(N)=O)C(C)C)C(C)C)C(C)C)[C@@H](C)O
IC50 [1]: 76.3 nM | Kb [2]: 35.5 nM | Emax [3]: inactive | EC50 [4]: Not Active

CC[C@H](C)[C@H](NC(=O)CN(C)C(=O)[C@H](CC(=O)O)NC(=O)[C@H](CO)NC(=O)[C@@H](N)Cc1cnc[nH]1)C(=O)N[C@@H](Cc1ccccc1)C(=O)N[C@H](C(=O)N[C@@H](CC(=O)O)C(=O)N[C@@H](CO)C(=O)N[C@@H](Cc1ccc(O)cc1)C(=O)N[C@@H](CO)C(=O)N[C@@H](CCCNC(=N)N)C(=O)N[C@@H](Cc1ccc(O)cc1)C(=O)N[C@@H](CCCNC(=N)N)C(=O)N[C@@H](CCCCN)C(=O)N[C@@H](CCC(N)=O)C(=O)N[C@@H](CCSC)C(=O)N[C@@H](C)C(=O)N[C@H](C(=O)N[C@@H](CCCCN)C(=O)N[C@@H](CCCCN)C(=O)N[C@@H](Cc1ccc(O)cc1)C(=O)N[C@@H](CC(C)C)C(=O)N[C@@H](C)C(=O)N[C@@H](C)C(=O)N[C@H](C(=O)N[C@@H](CC(C)C)C(N)=O)C(C)C)C(C)C)[C@@H](C)O
Activity [5]: inactive | IC50 [1]: 308 nM | Emax [3]: inactive | EC50 [4]: Not Active

CC[C@H](C)[C@H](NC(=O)CNC(=O)[C@H](CC(=O)O)NC(=O)[C@H](CO)NC(=O)[C@@H](N)Cc1cnc[nH]1)C(=O)N(C)[C@@H](Cc1ccccc1)C(=O)N[C@H](C(=O)N[C@@H](CC(=O)O)C(=O)N[C@@H](CO)C(=O)N[C@@H](Cc1ccc(O)cc1)C(=O)N[C@@H](CO)C(=O)N[C@@H](CCCNC(=N)N)C(=O)N[C@@H](Cc1ccc(O)cc1)C(=O)N[C@@H](CCCNC(=N)N)C(=O)N[C@@H](CCCCN)C(=O)N[C@@H](CCC(N)=O)C(=O)N[C@@H](CCSC)C(=O)N[C@@H](C)C(=O)N[C@H](C(=O)N[C@@H](CCCCN)C(=O)N[C@@H](CCCCN)C(=O)N[C@@H](Cc1ccc(O)cc1)C(=O)N[C@@H](CC(C)C)C(=O)N[C@@H](C)C(=O)N[C@@H](C)C(=O)N[C@H](C(=O)N[C@@H](CC(C)C)C(=O)NCC(=O)N[C@@H](CCCCN)C(=O)N[C@@H](CCCNC(=N)N)C(=O)N[C@@H](Cc1ccc(O)cc1)C(=O)N[C@@H](CCCCN)C(=O)N[C@@H](CCC(N)=O)C(=O)N[C@@H](CCCNC(=N)N)C(=O)N[C@H](C(=O)N[C@@H](CCCCN)C(=O)N[C@@H](CC(N)=O)C(=O)N[C@@H](CCCCN)C(N)=O)C(C)C)C(C)C)C(C)C)[C@@H](C)O
IC50 [1]: 1280 nM | Emax [3]: inactive | EC50 [4]: Not Active
